# Hits are enriched below; roughly 3.1% of the tested compounds scored in any of these assays.
# SUMO HTRF inh = blocks human SUMOylation mediated by UBC9; P63279; HTRF SUMOylation assay, SAE1/SAE2 + UBC9, in vitro; inhibition, % at 35 µM; hit rate 0.36% among 290,000; AID 2006; in the data active means inhibition above about 50%, passing the limit was not always enough
# Target sequence (P63279 whole entry, looked up): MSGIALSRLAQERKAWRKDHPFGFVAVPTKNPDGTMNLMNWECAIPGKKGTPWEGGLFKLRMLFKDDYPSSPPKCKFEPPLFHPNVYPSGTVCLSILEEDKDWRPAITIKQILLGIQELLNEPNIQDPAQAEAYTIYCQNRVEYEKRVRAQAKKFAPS
# core dimer inh = blocks dimerization of HCV core protein. TR-FRET GST/Flag-core106 dimerization, 1536-well. inhibition, % at 5 µM. hit rate 0.33% among 300,000. AID 1899;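 active means inhibition above the mean of all tested compounds plus 3 SD, set per screening campaign, cut at about 45% in these data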
#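 Assay system: Tagged HCV core106 pair (GST and Flag) | Buffer or medium: KF-containing HEPES buffer, pH 7.45, DTT, CHAPS, BSA | Also added: Eu donor and XL665 acceptor anti-tag antibodies | Dosing: One concentration, 5 µM, in 0.5% DMSO | Timing: 4 h at 22.5 °C | Technique: TR-FRET 671 and 617 nm emission | Repeats: Singlicate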
# PHOSPHO1 block = inhibitors of human PHOSPHO1 phosphatase; Q8TCT1; recombinant PHOSPHO1, absorbance phosphatase assay; inhibition, % at 13.3 µM; hit rate 1.1% among 290,000; AID 1565; in the data active means inhibition above about 60%
# Target sequence (Q8TCT1 whole entry, looked up): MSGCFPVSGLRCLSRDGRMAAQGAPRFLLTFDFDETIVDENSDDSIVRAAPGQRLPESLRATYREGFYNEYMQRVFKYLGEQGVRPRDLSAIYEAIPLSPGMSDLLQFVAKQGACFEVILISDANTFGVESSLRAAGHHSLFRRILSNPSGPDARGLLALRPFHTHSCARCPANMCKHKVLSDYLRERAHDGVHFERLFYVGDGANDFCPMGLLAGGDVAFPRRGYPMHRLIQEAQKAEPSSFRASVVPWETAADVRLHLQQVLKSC
# IMP-1 inhibitor = blocks Pseudomonas aeruginosa IMP-1 metallo-beta-lactamase; purified IMP-1, nitrocefin hydrolysis, epi-absorbance fluorescence; inhibition, % at 5.6 µM; hit rate 0.45% among 290,000;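 active means inhibition above the mean plus 3 SD of all compounds in the same screening run, cut at about 4.5% in these data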;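 further: 0% = IMP-1 with DMSO and 100% = DMSO wells lacking enzyme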
#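 System: purified IMP-1 / Input: IMP-1 dispensed at 0.2 nM / Medium: 50 mM HEPES pH 7.1, 50 µM ZnSO4, 0.05% Brij 35 / Timing: 15 min enzyme–compound preincubation, then 25 min nitrocefin reaction, 25 °C / Technique: plate fluorescence quenching by hydrolysis product, ex 480/em 530 nm / Repeats: singlicate testing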
# HCV NS3 hel inh = inhibitors of Hepatitis C virus NS3 helicase | NS3 helicase DNA unwinding, Cy5 molecular beacon fluorescence | AID 1800 | inhibition, % at 10.9 µM | hit rate 0.56% among 290,000;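 active means inhibition above the mean of all tested compounds plus 3 SD, set per campaign, cut at about 35% in these data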;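 further: 0% = DMSO wells and 100% = thioflavine S control wells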
#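 System: HCV NS3 helicase fragment; control set: DMSO and thioflavine S; technique: Cy5 fluorescence at 0 and 60 min, beacon hairpin quenching; reagent: beacon DNA duplex substrate plus ATP; replicates: singlicate; schedule: 1 h reaction at 25 °C, ATP-initiated; medium: MOPS buffer pH 6.5 with MgCl2, DTT, Tween20, BSA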
# VIM-2 inh = inhibitors of Pseudomonas aeruginosa VIM-2 metallo-beta-lactamase | inhibition, % at 5.6 µM | purified VIM-2, nitrocefin hydrolysis, epi-absorbance fluorescence | hit rate 0.89% among 290,000 | AID 1527;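 active means inhibition above the mean of all tested compounds plus 3 SD, cutoff set per screening run, cut at about 7.5% in these data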;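 further: red hydrolysis product quenches plate fluorescence so inhibitors raise well fluorescence; 0% = enzyme with DMSO and 100% = DMSO without enzyme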
# NS3 helicase cf = HCV NS3 helicase inhibition, confirmation assay; shares compounds with HCV NS3 hel inh; NS3 helicase DNA unwinding, Cy5 molecular beacon fluorescence; inhibition, % at 10.9 µM; hit rate 31% among 1,600; AID 1943;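 active means inhibition above the mean of all tested compounds plus 3 SD, cutoff set per campaign, cut at about 36% in these data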
# DNA FID counter = displaces DNA intercalator in HCV helicase counter-screen | hit rate 4% among 1,600 | shares compounds with HCV NS3 hel inh | DNA fluorescent intercalator displacement, fluorescence | inhibition, % at 7.9 µM; in the data active means inhibition above about 37%;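 further: 0% = vehicle and 100% = reference compound; higher means more displacement of ethidium bromide from the DNA hairpin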
# FID counter DR = counter-screen for HCV NS3 helicase inhibitors: DNA intercalator displacement dose response; fluorescent intercalator displacement from DNA, fluorescence; IC50, µM; 120 tested, under 10 active; shares compounds with HCV NS3 hel inh; AID 2172; call rule not given here
# The depositor's hits bear a star; · = no result given.
SMILES,SUMO HTRF inh,core dimer inh,PHOSPHO1 block,IMP-1 inhibitor,HCV NS3 hel inh,VIM-2 inh,NS3 helicase cf,DNA FID counter,others
Clc1ccccc1Cn1c(/C=C/c2ccco2)nc2ccccc21,49,-3,-6,-1,52*,1,11,-23,
Cn1c(=O)c2ccccc2n(CC(=O)N2CCCc3ccccc32)c1=O,-11,-13,6,-2,37*,1,-6,-14,
C=CCn1c(-c2ccccc2)n[nH]c1=S,2,-9,10,-2,7,3,·,·,
NC(=S)N/N=C/c1ncc(C(F)(F)F)cc1Cl,9,-1,3,-3,4,-4,·,·,
CCCN(CC(=O)Nc1ccccc1C)C(=O)C1CC(=O)N(Cc2ccccc2)C1 (stereo unspecified),·,0,·,·,·,·,·,·,
COCCCn1c(SCC(=O)N2CCc3ccccc32)nnc1-c1ccco1,14,0,-8,-2,-6,-4,·,·,
CC(=O)Nc1ccc(N2C(=O)CSC2c2ccccc2[N+](=O)[O-])cc1 (stereo unspecified),14,6,-13,-3,0,-3,·,·,
CCc1nnc(NS(=O)(=O)c2ccc(NC(=S)NC(=O)c3ccc(Br)cc3)cc2)s1,19,17,-33,0,58*,-2,49*,10,
CN1CCCCCC1C(=O)N1CCC(N2CCC(C(=O)N3CCOCC3)CC2)CC1 (stereo unspecified),12,-3,15,0,-1,-1,·,·,
O=c1nc(/C=C/c2cccn2-c2ccc([N+](=O)[O-])cc2)cc(C(F)(F)F)[nH]1,45,61*,-15,-3,64*,-1,-4,0,
CC(=O)Oc1cccc(N2C(=O)c3ccc(C(=O)O)cc3C2=O)c1,19,6,9,-2,10,-1,·,·,
CCN(C(=O)c1nn(-c2ccc(OC)cc2)c(=O)c2c1c1ccccc1n2C)c1ccc(OC)cc1,-6,18,-15,-4,1,0,·,·,
CCOc1ccccc1NC(=O)CSc1nnc(CNC(=O)c2cccs2)o1,-1,-1,12,-1,2,0,·,·,
Cc1ccc(CN2CCCN(C)CC2)c(C)c1,6,1,34,-1,-5,1,·,·,
O=C(Nc1ccc(N2CCN(C(=O)c3ccccc3F)CC2)cc1)c1ncn[nH]1,3,-5,-17,-2,3,-4,·,·,
COC(=O)C1=NN(c2ccccc2)C2(S1)SC(C(C)=O)=C(C)N2c1ccccc1 (stereo unspecified),-15,6,12,-1,-7,-1,·,·,
CC(=O)C1=C(C)NC(SCc2cccc3ccccc23)=C(C#N)C1c1ccco1 (stereo unspecified),15,5,-5,0,38*,-1,-4,-3,
CCCCCCN1C=CC=C/C1=C\C=C(C#N)C#N,31,-2,20,-1,-6,0,·,·,
COc1cccc(C(=O)N/N=C/c2ccc(OC)c(COc3ccccc3C(N)=O)c2)c1,2,2,15,-2,43*,-3,-12,-41,
Cc1ccc2[nH]c(=O)c(C(c3nnnn3CC3CCCO3)N3CCc4ccccc4C3)cc2c1 (stereo unspecified),34,0,-46,-1,-2,-2,·,·,
O=C(O)c1cc([N+](=O)[O-])cc([N+](=O)[O-])c1N1CCN(c2cccc(C(F)(F)F)c2)CC1,-4,·,33,-2,42*,-2,55*,-17,
O=C1NC(=Nc2ccccc2)S/C1=C\C=C\c1ccco1,48,21,23,1,44*,-1,3,-2,
COc1cccc(C2C(C(=O)c3cccs3)=C(O)C(=O)N2c2cc(C)on2)c1 (stereo unspecified),21,-1,46,-3,12,-1,·,·,
Cc1nn(CCO)c(N)c1C1(O)C(=O)Nc2c(Cl)cc(Cl)cc21 (stereo unspecified),15,1,44,-1,0,-1,·,·,
O=C(O)c1ccccc1N1C(=O)C2C3c4ccccc4C(Br)(c4ccccc43)C2C1=O (stereo unspecified),19,2,5,0,40*,-2,42*,-21,
SMILES,SUMO HTRF inh,core dimer inh,PHOSPHO1 block,IMP-1 inhibitor,HCV NS3 hel inh,VIM-2 inh,NS3 helicase cf,DNA FID counter,others
COc1ccc(C2=NN(C(=O)CSc3nc(=O)n4cc(C)ccc4n3)C(c3ccc(C)cc3)C2)cc1 (stereo unspecified),·,31,·,·,·,·,·,·,
O=C(CSc1nnc(-c2ccco2)c(-c2ccco2)n1)c1ccccc1,87,45,47,3,41*,1,91*,45*,
COC(=O)c1ccc(C2C(C(=O)c3cc4ccccc4o3)=C(O)C(=O)N2c2cc(C)on2)cc1 (stereo unspecified),2,33,13,-4,51*,-2,93*,-29,
Cc1cc(C(=O)Cn2ncc(Cl)c(Cl)c2=O)c(C)n1CC(F)(F)F,3,32,-6,-2,57*,1,-12,-13,
COC(=O)c1sc2nc(N3CCCCC3)c3c(c2c1N)CCCC3,9,11,20,-1,-1,-2,·,·,
Cc1[nH]c2ccccc2c1C(=O)COC(=O)c1ccc[n+]([O-])c1,17,1,-4,2,46*,8.9*,-14,-3,
CCOC(=O)c1c(S(=O)(=O)NCCc2ccc(OC)c(OC)c2)c(C)n(C)c1C,4,8,29,2,39*,2,-11,-20,
CCOC(=O)c1ccc(N2C(=O)C(O)=C(C(C)=O)C2c2ccc([N+](=O)[O-])cc2)cc1 (stereo unspecified),-8,-3,29,-1,45*,-1,36*,-23,
CCOc1cc(/C=C2/C(=O)NN(c3cccc(Cl)c3)C2=O)ccc1O,9,13,29,-9,37*,-4,64*,-4,
O=C(CSc1nnc(NC(=O)c2ccc(F)cc2F)s1)NC1CC1,14,-23,8,-1,26,-3,·,·,
Cc1nc(Nc2ccc(S(N)(=O)=O)cc2)oc1C,16,0,-8,-1,81*,3,-13,1,
CC1CCCN(S(=O)(=O)c2ccc(C(=O)Nc3nnc(C4=COCCO4)o3)cc2)C1 (stereo unspecified),10,-12,31,-2,65*,-4,-16,-30,
N=C1/C(=C/c2coc3ccccc3c2=O)C(=O)N=C2SC(c3ccco3)=NN12,18,-4,0,6.8*,54*,-1,50*,50*,
COc1cccc(N2CC(C(=O)Nc3nnc(SCC(=O)NCc4ccco4)s3)CC2=O)c1 (stereo unspecified),17,21,34,-1,11,-4,·,·,
Cc1c(NC(=O)C(=O)/C=C(\O)c2ccc(Br)cc2)c(=O)n(-c2ccccc2)n1C,1,4,-21,-1,17,-1,·,·,

# Source: PubChem BioAssay
